# Data reported in ChEMBL document CHEMBL1144782, “Isoindolo[2,1-a]quinoxaline derivatives, novel potent antitumor agents with dual inhibition of tubulin polymerization and topoisomerase I” (2008).
# Assays:
# Type in all cases: functional
# [1] = tested on: HOP-92; experiment: Antitumor activity against human HOP92 cells
# Outline: (§1)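 Run by the NCI in its in vitro disease-oriented screen of about 60 human tumour cell lines. For each line it reports pGI50 (50% net growth inhibition), pTGI (total growth inhibition) and pLC50 (50% net cell death), each as –log molar concentration. Where an effect was not reached within the tested range, the highest tested concentration was used.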
# [2] = tested on: NCI-H23; experiment: Antitumor activity against human NCI-H23 cells; outline: as §1
# [3] = tested on: NCI-H522; experiment: Antitumor activity against human NCI-H522 cells; outline: as §1
# [4] = tested on: HCC 2998; experiment: Antitumor activity against human HCC2998 cells; outline: as §1
# [5] = tested on: HCT-116; experiment: Antitumor activity against human HCT116 cells; outline: as §1
# [6] = tested on: KM12; experiment: Antitumor activity against human KM12 cells; outline: as §1
# [7] = tested on: SF-268; experiment: Antitumor activity against human SF268 cells; outline: as §1
# [8] = tested on: SF-295; experiment: Antitumor activity against human SF295 cells; outline: as §1
# [9] = tested on: SF-539; experiment: Antitumor activity against human SF539 cells; outline: as §1
# [10] = tested on: SNB-19; experiment: Antitumor activity against human SNB19 cells; outline: as §1
# [11] = tested on: U-251; experiment: Antitumor activity against human U251 cells
# Outline: (§2)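 NCI 60-cell-line screen. Parameters were GI50 (50% net growth inhibition), TGI and LC50, each reported as –log molar concentration. Where an effect was not reached within the tested range, the highest tested concentration was used in the calculation.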
# [12] = tested on: LOX IMVI; experiment: Antitumor activity against human LOXIMVI cells; outline: as §1
# [13] = tested on: M14; experiment: Antitumor activity against human M14 cells; outline: as §1
# [14] = tested on: SK-MEL-28; experiment: Antitumor activity against human SKMEL28 cells; outline: as §1
# [15] = tested on: SK-MEL-5; experiment: Antitumor activity against human SKMEL5 cells; outline: as §1
# [16] = tested on: UACC-257; experiment: Antitumor activity against human UACC257 cells; outline: as §2
# [17] = tested on: UACC-62; experiment: Antitumor activity against human UACC62 cells; outline: as §2
# [18] = tested on: IGROV-1; experiment: Antitumor activity against human IGROV1 cells; outline: as §1
# [19] = tested on: OVCAR-4; experiment: Antitumor activity against human OVCAR4 cells; outline: as §1
# [20] = tested on: OVCAR-5; experiment: Antitumor activity against human OVCAR5 cells; outline: as §1
# [21] = tested on: OVCAR-8; experiment: Antitumor activity against human OVCAR8 cells; outline: as §1
# [22] = tested on: SK-OV-3; experiment: Antitumor activity against human SKOV3 cells; outline: as §1
# [23] = tested on: A498; experiment: Antitumor activity against human A498 cells; outline: as §1
# [24] = tested on: ACHN; experiment: Antitumor activity against human ACHN cells; outline: as §1
# [25] = tested on: CAKI-1; experiment: Antitumor activity against human CAKI1 cells; outline: as §1
# [26] = tested on: RXF 393; experiment: Antitumor activity against human RXF393 cells; outline: as §1
# [27] = tested on: NCI-H460; experiment: Cell viability against human NCI-H460 cells at 10 uM
# [28] = tested on: SF-268; experiment: Cell viability against human SF268 cells at 10 uM
# [29] = tested on: RPMI-8226; experiment: Antitumor activity against human RPMI8226 cells; outline: as §1
# [30] = tested on: MOLT-4; experiment: Antitumor activity against human MOLT4 cells; outline: as §1
# [31] = tested on: SR; experiment: Antitumor activity against human SR cells; outline: as §2
# [32] = tested on: A549; experiment: Antitumor activity against human A549 cells; outline: as §1
# [33] = tested on: HOP-62; experiment: Antitumor activity against human HOP62 cells; outline: as §1
# [34] = tested on: MCF7; experiment: Antitumor activity against human MCF7 cells; outline: as §1
# [35] = Antitumor activity against human […] cells; outline: as §1
# [36] = tested on: Hs-578T; experiment: Antitumor activity against human HS578T cells; outline: as §1
# [37] = tested on: MDA-MB-435; experiment: Antitumor activity against human MDA-MB-435 cells; outline: as §1
# [38] = tested on: T47D; experiment: Antitumor activity against human T47D cells; outline: as §2
# [39] = tested on: CCRF-CEM; experiment: Growth inhibition of human vinblastine-resistant CEM cells after 72 hrs by MTT assay
# Outline: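 Growth inhibition by MTT after 72 h incubation. Resistant sublines: LoVoDoxo and MCF-7 MDR were kept in 0.1 µg/mL doxorubicin; CEMVbl-100 was selected against vinblastine. GI50 given as mean ± SEM of three independent experiments. Resistance index is resistant-line GI50 over parental GI50.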
# [40] = tested on: CCRF-CEM; experiment: Resistance index, Ratio of GI50 for human vinblastine-resistant CEM cells to GI50 for human CEM cells
# [41] = read-out: Log LC50 (the source's name) (converted)
compound,measurement,setting,value
O=c1[nH]c2ccccc2n2cc3ccccc3c12,GI50,[1],3.98 µM
same,LC50,[1],51.3 µM
same,TGI,[1]; read-out: pTGI (converted),18.6 µM
same,GI50,[2],11.2 µM
same,LC50 (50% net cell kill),[2],> 100 µM
same,TGI,[2]; read-out: pTGI (converted),36.3 µM
same,GI50,[3],13.8 µM
same,CC50,[3]; [41],75.9 µM
same,TGI,[3]; read-out: pTGI (converted),32.4 µM
same,GI50,[4],5.89 µM
same,LC50,[4],57.5 µM
same,TGI,[4]; read-out: pTGI (converted),20.9 µM
same,GI50,[5],2.14 µM
same,LC50,[5],49 µM
same,TGI,[5]; read-out: pTGI (converted),12.3 µM
same,GI50,[6],19.1 µM
same,LC50 (50% net cell death),[6],83.2 µM
same,TGI,[6]; read-out: pTGI (converted),39.8 µM
same,GI50,[7],21.4 µM
same,CC50,[7]; [41],> 100 µM
same,TGI,[7]; read-out: pTGI (converted),87.1 µM
same,GI50,[8],17.8 µM
same,CC50,[8]; [41],70.8 µM
same,TGI,[8]; read-out: pTGI (converted),35.5 µM
same,GI50,[9],5.13 µM
same,LC50 (50% net cell kill),[9],75.9 µM
same,TGI,[9]; read-out: pTGI (converted),22.4 µM
same,GI50,[10],8.91 µM
same,CC50,[10]; [41],> 100 µM
same,TGI,[10]; read-out: pTGI (converted),> 100 µM
same,GI50,[11],3.24 µM
same,CC50,[11]; [41],70.8 µM
same,TGI,[11]; read-out: pTGI (converted),13.5 µM
same,GI50,[12],3.02 µM
same,LC50 (50% net cell kill),[12],85.1 µM
same,TGI,[12]; read-out: pTGI (converted),12 µM
same,GI50,[13],6.46 µM
same,CC50,[13]; [41],64.6 µM
same,TGI,[13]; read-out: pTGI (converted),22.9 µM
same,GI50,[14],22.4 µM
same,CC50,[14]; [41],> 100 µM
same,TGI,[14]; read-out: pTGI (converted),> 100 µM
same,GI50,[15],1.91 µM
same,LC50,[15],60.3 µM
same,TGI,[15]; read-out: pTGI (converted),14.8 µM
same,GI50,[16],15.1 µM
same,LC50,[16],72.4 µM
same,TGI,[16]; read-out: pTGI (converted),33.1 µM
same,GI50,[17],3.24 µM
same,LC50,[17],45.7 µM
same,TGI,[17]; read-out: pTGI (converted),15.8 µM
same,GI50,[18],10.2 µM
same,CC50,[18]; [41],63.1 µM
same,TGI,[18]; read-out: pTGI (converted),25.7 µM
same,GI50,[19],7.24 µM
same,LC50 (50% net cell kill),[19],> 100 µM
same,TGI,[19]; read-out: pTGI (converted),89.1 µM
same,GI50,[20],10.5 µM
same,LC50 (50% net cell death),[20],> 100 µM
same,TGI,[20]; read-out: pTGI (converted),35.5 µM
same,GI50,[21],5.25 µM
same,LC50 (50% net cell death),[21],> 100 µM
same,TGI,[21]; read-out: pTGI (converted),33.1 µM
same,GI50,[22],12.3 µM
same,LC50 (50% net cell kill),[22],> 100 µM
same,TGI,[22]; read-out: pTGI (converted),35.5 µM
same,GI50,[23],11.2 µM
same,CC50,[23]; [41],64.6 µM
same,TGI,[23]; read-out: pTGI (converted),26.9 µM
same,GI50,[24],1.82 µM
same,LC50 (50% net cell kill),[24],34.7 µM
same,TGI,[24]; read-out: pTGI (converted),7.24 µM
same,GI50,[25],17.8 µM
same,LC50,[25],70.8 µM
same,TGI,[25]; read-out: pTGI (converted),35.5 µM
same,GI50,[26],6.31 µM
same,CC50,[26]; [41],> 100 µM
same,TGI,[26]; read-out: pTGI (converted),30.2 µM
same,Activity,[27],0%
same,Activity,[28],9%
same,GI50,[29],3.72 µM
same,CC50,[29]; [41],> 100 µM
same,TGI,[29]; read-out: pTGI (converted),22.4 µM
same,GI50,[30],3.63 µM
same,LC50,[30],> 100 µM
same,TGI,[30]; read-out: pTGI (converted),8.71 µM
same,GI50,[31],2.88 µM
same,LC50,[31],> 100 µM
same,TGI,[31]; read-out: pTGI (converted),7.76 µM
same,GI50,[32],5.89 µM
same,CC50,[32]; [41],> 100 µM
same,TGI,[32]; read-out: pTGI (converted),32.4 µM
same,GI50,[33],4.37 µM
same,LC50 (50% net cell death),[33],52.5 µM
same,TGI,[33]; read-out: pTGI (converted),17.8 µM
same,GI50,[34],10.5 µM
same,LC50 (50% net cell kill),[34],> 100 µM
same,TGI,[34]; read-out: pTGI (converted),> 100 µM
same,GI50,[35],0.955 µM
same,LC50,[35],58.9 µM
same,TGI,[35]; read-out: pTGI (converted),10.2 µM
same,GI50,[36],0.525 µM
same,CC50,[36]; [41],> 100 µM
same,TGI,[36]; read-out: pTGI (converted),34.7 µM
same,GI50,[37],16.2 µM
same,LC50 (50% net cell death),[37],58.9 µM
same,TGI,[37]; read-out: pTGI (converted),30.9 µM
same,GI50,[38],7.41 µM
same,LC50,[38],> 100 µM
same,TGI,[38]; read-out: pTGI (converted),> 100 µM
same,GI50,[39],3.8 µM
same,RatioGI50,[40],0.8
